The subject of assay [1] is Escherichia coli. Briefly: Antibacterial activity against Escherichia coli K-12 in M9 minimal media in presence of methionine by turbidometric method. It is filed as functional.
The test system of assay [2] is Escherichia coli. Description: Antibacterial activity against Escherichia coli K-12 in M9 minimal media in presence of folate precursor PABA by turbidometric method. The assay is classed as functional.
In assay [3] the test system is Escherichia coli. Description: Antibacterial activity against Escherichia coli K-12 in M9 minimal media by turbidometric method. The assay is classed as functional.
The target of assay [4] is T1, Dihydropteroate synthase (Bacillus anthracis, UniProt Q81VW8).
T1 sequence (Q81VW8 whole entry): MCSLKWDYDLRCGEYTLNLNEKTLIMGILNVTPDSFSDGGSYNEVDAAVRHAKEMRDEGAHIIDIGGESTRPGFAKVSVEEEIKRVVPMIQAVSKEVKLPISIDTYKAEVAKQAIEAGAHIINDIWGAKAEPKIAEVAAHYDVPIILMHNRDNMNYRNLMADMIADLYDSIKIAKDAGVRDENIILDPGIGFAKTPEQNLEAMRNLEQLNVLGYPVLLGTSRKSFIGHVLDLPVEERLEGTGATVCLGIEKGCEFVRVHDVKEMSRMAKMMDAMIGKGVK
Description: Inhibition of fluorescein-labeled probe binding to Bacillus anthracis N-terminal His-tagged DHPS incubated for 1 hr in presence of sodium pyrophosphate by fluorescence polarization assay. The gist of the method: (§1)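 Competition binding of test compounds against a probe on B. anthracis DHPS, read by fluorescence polarization as displacement of the probe; run without added pyrophosphate or with 2 mM sodium pyrophosphate, the DHPS reaction byproduct, to confirm site-specific binding; IC50 values derived from probe displacement.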
In general terms: Polarisation of emitted light reports the rotation of a fluorescent probe.

Assay [5] concerns the target T1, Dihydropteroate synthase. Briefly: Inhibition of fluorescein-labeled probe binding to Bacillus anthracis N-terminal His-tagged DHPS incubated for 1 hr by fluorescence polarization assay. The procedure, abridged: as §1

By MIC is commonly meant the lowest concentration found to suppress growth. For orientation: IC50 means the concentration that gives 50% inhibition.

Converted amounts (≈) assume the structure as drawn.

For the molecule `CC(=O)Nc1nc2ncc(CNc3ccc(S(=O)(=O)Nc4onc(C)c4C)cc3)nc2c(=O)[nH]1`, the minimal inhibitory concentration (MIC) in assay [1] was 5.9 µM; in assay [2], 249 µM; in assay [3] it was 1.5 µM (≈ 0.727 µg/mL).

Consider `CC(=O)Nc1nc2ncc(CNc3ccc(S(=O)(=O)c4ccc(N)cc4)cc3)nc2c(=O)[nH]1`, for which the MIC in assay [1] is 50 µM; in assay [2], greater than 934 µM; in assay [3], 25 µM (≈ 11.6 µg/mL).

`CC(=O)Nc1nc2ncc(CNc3ccc(S(=O)(=O)NC(C)=O)cc3)nc2c(=O)[nH]1`: the MIC in assay [1] is 58 µM; in assay [2] it was greater than 934 µM; in assay [3] it was 22 µM (≈ 9.49 µg/mL).

On to `Cc1noc(NS(=O)(=O)c2ccc(NCc3cnc4nc(N)[nH]c(=O)c4n3)cc2)c1C`, for which the minimal inhibitory concentration (MIC) was 47 µM in assay [1], greater than 412 µM in assay [2] and 28.3 µM (≈ 12.5 µg/mL) in assay [3]. Moreover, the IC50 is 8.1 µM in assay [4] and 22.5 µM in assay [5].

For the molecule `CC(=O)Nc1nc2ncc(CNc3ccc(S(=O)(=O)Nc4ncccn4)cc3)nc2c(=O)[nH]1`, the MIC in assay [1] is 6.2 µM; in assay [2], 666 µM; in assay [3] it was 1.6 µM (≈ 0.748 µg/mL).

Regarding `Nc1ccc(S(=O)(=O)c2ccc(NCc3cnc4nc(N)[nH]c(=O)c4n3)cc2)cc1`, the figures for the MIC in assay [1], in assay [2] and in assay [3] were 236 µM, 236 µM and 197 µM (≈ 83.4 µg/mL), respectively. Besides, the results for the IC50 in assay [4] and in assay [5] were 11.3 µM and 17.8 µM, respectively.

In the case of `COc1ncnc(NS(=O)(=O)c2ccc(NCc3cnc4nc(N)[nH]c(=O)c4n3)cc2)c1OC`, the results for the minimum inhibitory concentration (MIC) in assay [1], in assay [2] and in assay [3] were 172 µM, greater than 412 µM and 34.3 µM (≈ 16.7 µg/mL), respectively. Besides, the IC50 in assay [4] was found to be 11.5 µM; in assay [5] it was 15.2 µM.

As to `COc1ncnc(NS(=O)(=O)c2ccc(NCc3cnc4nc(NC(C)=O)[nH]c(=O)c4n3)cc2)c1OC`, the minimum inhibitory concentration (MIC) in assay [1] is 10.1 µM; in assay [2], greater than 644 µM; in assay [3] it was 3.8 µM (≈ 2 µg/mL).

Regarding `Cc1cc(NS(=O)(=O)c2ccc(NCc3cnc4nc(N)[nH]c(=O)c4n3)cc2)no1`, the MIC amounted to 29 µM in assay [1], 467 µM in assay [2] and 10.9 µM (≈ 4.67 µg/mL) in assay [3]. Further, the IC50 amounted to 3.4 µM in assay [4] and 20.6 µM in assay [5].

As to `CC(=O)NS(=O)(=O)c1ccc(NCc2cnc3nc(N)[nH]c(=O)c3n2)cc1`, the minimum inhibitory concentration (MIC) in assay [1] is greater than 200 µM; in assay [2], greater than 514 µM; in assay [3], 136 µM (≈ 53 µg/mL). Moreover, the IC50 in assay [4] stood at 17.1 µM; in assay [5] it was 18.6 µM.

For `CC(=O)Nc1nc2ncc(CNc3ccc(S(=O)(=O)Nc4cc(C)on4)cc3)nc2c(=O)[nH]1`, the figures for the minimal inhibitory concentration (MIC) in assay [1], in assay [2] and in assay [3] were 1.5 µM, 263 µM and 0.8 µM (≈ 0.376 µg/mL), respectively.

For `CC1(C)S[C@@H]2[C@H](NC(=O)[C@H](N)c3ccccc3)C(=O)N2[C@H]1C(=O)O` [AMPICILLIN], the MIC came to 2.1 µM in assay [1], 2 µM in assay [2] and 1.58 µM (≈ 0.552 µg/mL) in assay [3].

Regarding `COc1cc(Cc2cnc(N)nc2N)cc(OC)c1OC` [TRIMETHOPRIM], the figures for the minimum inhibitory concentration (MIC) in assay [1], in assay [2] and in assay [3] were 0.7 µM, 1.4 µM and 1.7 µM (≈ 0.494 µg/mL), respectively.

Consider `CC(=O)Nc1nc2ncc(CNc3ccc(S(=O)(=O)Nc4ccccn4)cc3)nc2c(=O)[nH]1`, for which the MIC in assay [1] amounted to 6.3 µM; in assay [2] it was 669 µM; in assay [3] it was 2.7 µM (≈ 1.26 µg/mL).

As to `COc1cc(NS(=O)(=O)c2ccc(NCc3cnc4nc(N)[nH]c(=O)c4n3)cc2)nc(OC)n1`, the minimum inhibitory concentration (MIC) is 86 µM in assay [1], greater than 412 µM in assay [2] and 17.2 µM (≈ 8.35 µg/mL) in assay [3]. The half-inhibitory concentration (IC50) in assay [4] turned out to be 1.9 µM; in assay [5], 26.8 µM.

`COc1cc(NS(=O)(=O)c2ccc(NCc3cnc4nc(NC(C)=O)[nH]c(=O)c4n3)cc2)nc(OC)n1`: the values for the minimum inhibitory concentration (MIC) in assay [1], in assay [2] and in assay [3] were 3.4 µM, 537 µM and 1.6 µM (≈ 0.844 µg/mL), respectively.

Regarding `Nc1nc2ncc(CNc3ccc(S(=O)(=O)Nc4ccccn4)cc3)nc2c(=O)[nH]1`, the MIC was 98 µM in assay [1], greater than 471 µM in assay [2] and 29.5 µM (≈ 12.5 µg/mL) in assay [3]. Further, the IC50 in assay [4] was 2.5 µM; in assay [5], greater than 62.5 µM.

`O=C(N[C@H](CO)[C@H](O)c1ccc([N+](=O)[O-])cc1)C(Cl)Cl` [CHLORAMPHENICOL]: the MIC in assay [1] came to 9.7 µM; in assay [2], 9.7 µM; in assay [3], 8.5 µM (≈ 2.75 µg/mL).

On to `Nc1nc2ncc(CNc3ccc(S(=O)(=O)Nc4ncccn4)cc3)nc2c(=O)[nH]1`, for which the figures for the MIC in assay [1], in assay [2] and in assay [3] were 78 µM, greater than 470 µM and 17.1 µM (≈ 7.27 µg/mL), respectively. Besides, the values for the concentration for half-maximal inhibition (IC50) in assay [4] and in assay [5] were 9.4 µM and 19.3 µM, respectively.

The values are drawn from ChEMBL document CHEMBL3826895, “Pterin-sulfa conjugates as dihydropteroate synthase inhibitors and antibacterial agents” (Bioorg Med Chem Lett, 2016).
